Results reported in ChEMBL document CHEMBL3272224, “Synthesis and hypotensive activity of N-alkyl-N"-cyano-N'-pyridylguanidines” (J Med Chem, 1978).
Calls of active or inactive are those of the source. No cut-off for these calls is given here.

Tests used:
[1] = species on record: Rattus norvegicus; test: Toxicity in rat assessed as effect on contraction of nictitating membranes by preganglionic stimulation; type: organism-based, Nictitating membrane; settings: in vivo
[2] = test system: Rattus norvegicus; test: Hypotensive activity in spontaneously hypertensive Wistar-Okamoto rat assessed as time required for persistence of hypotensive effect at 1 mg/kg, po; type: functional
In short: (§1)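 SHR (Wistar-Okamoto), five per dose, were given an oral dose in 0.5% carboxymethylcellulose. Indirect cuff pressure in restrained conscious rats was read before dosing and at 2, 4, 6, 8, 12 and 24 h. Duration (h) was scored while pressure remained 15 mmHg or more below the initial reading.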

[3] = test system: Rattus norvegicus; test: Hypotensive activity in po dosed spontaneously hypertensive Wistar-Okamoto rat assessed as dose required to cause 30 mmHg fall of blood pressure administered for 5 days; type: functional; settings: 120 h, read-out: MED
[4] = test system: Canis familiaris; test: Hypotensive activity in conscious renal hypertensive dog assessed as time required for persistence of hypotensive effect at 0.5 mg/kg, po measured for 8 hrs; type: functional, Canis lupus familiaris
In short: (§2)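 Conscious renal hypertensive dogs received single oral doses in soft gelatin capsules, three per dose. Indirect standing blood pressure was read before dosing and hourly to 8 h. Duration (h) was the time the pressure stayed 15 mmHg or more below the initial value, which was taken as persistence of the hypotensive effect.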

[5] = test system: Rattus norvegicus; test: Toxicity in rat assessed as change in cardiac noradrenaline level at 1 mg/kg; type: organism-based, Heart; set-up: dose 1 mg/kg; settings: in vivo
In short: (§3)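 Rats were given single or repeated (5 days) administration, and cardiac noradrenaline levels were measured.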

[6] = test system: Canis familiaris; test: Hypotensive activity in conscious renal hypertensive dog assessed as maximum change in mean blood pressure at 0.5 mg/kg, po measured for 8 hrs relative to control; type: functional, Canis lupus familiaris
In short: (§4)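 Renal hypertensive dogs, conscious, dosed orally in soft gelatin capsules, three dogs per dose. Mean blood pressure was taken indirectly with an Arteriosonde, standing animals in a semi-insonorized room, just before dosing and then hourly for 8 h. Maximum change was measured after a single administration and given as mean ± error.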

[7] = species on record: Felis catus; test: Hypotensive activity in decerebrated cat; type: functional, organism-based
[8] = test system: Rattus norvegicus; test: Hypotensive activity in spontaneously hypertensive Wistar-Okamoto rat assessed as maximum change in mean blood pressure at 2.5 mg/kg, po relative to control; type: functional
In short: (§5)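 Spontaneously hypertensive Wistar-Okamoto rats, five per dose, received compound orally, dissolved or suspended in 0.5% carboxymethylcellulose. Blood pressure was measured indirectly by tail cuff in restrained conscious rats before dosing and at 2, 4, 6, 8, 12 and 24 h. Maximum change was measured after a single administration and given as mean ± error.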

[9] = test system: Canis familiaris; test: Hypotensive activity in conscious renal hypertensive dog assessed as time required for persistence of hypotensive effect at 0.25 mg/kg, po measured for 8 hrs; type: functional, Canis lupus familiaris; in short: as §2
[10] = test system: Rattus norvegicus; test: Toxicity in rat assessed as change in cardiac noradrenaline level at 1 mg/kg for 5 days; type: organism-based, Heart; set-up: dose 1 mg/kg; settings: in vivo, 120 h; in short: as §3
[11] = test system: Rattus norvegicus; test: Hypotensive activity in spontaneously hypertensive Wistar-Okamoto rat assessed as maximum change in mean blood pressure at 1 mg/kg, po relative to control; type: functional; in short: as §5
[12] = test system: Canis familiaris; test: Hypotensive activity in conscious renal hypertensive dog assessed as time required for persistence of hypotensive effect at 1 mg/kg, po measured for 8 hrs; type: functional, Canis lupus familiaris; in short: as §2
[13] = test system: Rattus norvegicus; test: Hypotensive activity in spontaneously hypertensive Wistar-Okamoto rat assessed as maximum change in mean blood pressure at 0.5 mg/kg, po relative to control; type: functional; in short: as §5
[14] = test system: Rattus norvegicus; test: Hypotensive activity in spontaneously hypertensive Wistar-Okamoto rat assessed as time required for persistence of hypotensive effect at 0.5 mg/kg, po; type: functional; in short: as §1
[15] = test system: Canis familiaris; test: Hypotensive activity in conscious renal hypertensive dog assessed as maximum change in mean blood pressure at 0.25 mg/kg, po measured for 8 hrs relative to control; type: functional, Canis lupus familiaris; in short: as §4
[16] = test system: Canis familiaris; test: Hypotensive activity in conscious renal hypertensive dog assessed as maximum change in mean blood pressure at 1 mg/kg, po measured for 8 hrs relative to control; type: functional, Canis lupus familiaris; in short: as §4
[17] = test system: Rattus norvegicus; test: Hypotensive activity in spontaneously hypertensive Wistar-Okamoto rat assessed as time required for persistence of hypotensive effect at 2.5 mg/kg, po; type: functional; in short: as §1
[18] = Toxicity in po dosed mouse assessed as mortality after 7 days; settings: in vivo
[19] = test system: Canis familiaris; test: Hypotensive activity in conscious renal hypertensive dog assessed as maximum change in mean blood pressure at 2 mg/kg, po measured for 8 hrs relative to control; type: functional, Canis lupus familiaris; in short: as §4
[20] = test system: Rattus norvegicus; test: Hypotensive activity in po dosed spontaneously hypertensive Wistar-Okamoto rat relative to hydralazine; type: functional
[21] = test system: Canis familiaris; test: Hypotensive activity in conscious renal hypertensive dog assessed as time required for persistence of hypotensive effect at 2 mg/kg, po measured for 8 hrs; type: functional, Canis lupus familiaris; in short: as §2
[22] = test system: Rattus norvegicus; test: Hypotensive activity in spontaneously hypertensive Wistar-Okamoto rat assessed as time required for persistence of hypotensive effect at 0.25 mg/kg, po; type: functional; in short: as §1
[23] = test system: Rattus norvegicus; test: Hypotensive activity in spontaneously hypertensive Wistar-Okamoto rat assessed as time required for persistence of hypotensive effect at 0.1 mg/kg, po; type: functional; in short: as §1
[24] = Toxicity in po dosed Sprague-Dawley rat assessed as mortality after 7 days; type: organism-based; settings: in vivo
[25] = test system: Rattus norvegicus; test: Hypotensive activity in spontaneously hypertensive Wistar-Okamoto rat assessed as maximum change in mean blood pressure at 0.25 mg/kg, po relative to control; type: functional; in short: as §5
[26] = test system: Rattus norvegicus; test: Hypotensive activity in spontaneously hypertensive Wistar-Okamoto rat assessed as maximum change in mean blood pressure at 0.1 mg/kg, po relative to control; type: functional; in short: as §5
[27] = test system: Rattus norvegicus; test: Toxicity in rat assessed as change in cardiac noradrenaline level at 0.1 mg/kg; type: organism-based, Heart; set-up: dose 0.1 mg/kg; settings: in vivo; in short: as §3
[28] = test system: Rattus norvegicus; test: Hypotensive activity in po dosed spontaneously hypertensive Wistar-Okamoto rat relative to guancydine; type: functional
[29] = test system: Rattus norvegicus; test: Hypotensive activity in spontaneously hypertensive Wistar-Okamoto rat assessed as maximum change in mean blood pressure at 0.01 mg/kg, po relative to control; type: functional; in short: as §5
[30] = test system: Rattus norvegicus; test: Hypotensive activity in spontaneously hypertensive Wistar-Okamoto rat assessed as maximum change in mean blood pressure at 0.05 mg/kg, po relative to control; type: functional; in short: as §5
[31] = test system: Canis familiaris; test: Hypotensive activity in conscious renal hypertensive dog assessed as time required for persistence of hypotensive effect at 0.05 mg/kg, po measured for 8 hrs; type: functional, Canis lupus familiaris; in short: as §2
[32] = test system: Canis familiaris; test: Hypotensive activity in conscious renal hypertensive dog assessed as maximum change in mean blood pressure at 0.1 mg/kg, po measured for 8 hrs relative to control; type: functional, Canis lupus familiaris; in short: as §4
[33] = test system: Rattus norvegicus; test: Toxicity in rat assessed as change in cardiac noradrenaline level at 0.1 mg/kg for 5 days; type: organism-based, Heart; set-up: dose 0.1 mg/kg; settings: in vivo, 120 h; in short: as §3
[34] = test system: Canis familiaris; test: Hypotensive activity in conscious renal hypertensive dog assessed as maximum change in mean blood pressure at 0.05 mg/kg, po measured for 8 hrs relative to control; type: functional, Canis lupus familiaris; in short: as §4
[35] = test system: Rattus norvegicus; test: Hypotensive activity in spontaneously hypertensive Wistar-Okamoto rat assessed as time required for persistence of hypotensive effect at 0.01 mg/kg, po; type: functional; in short: as §1
[36] = test system: Rattus norvegicus; test: Hypotensive activity in spontaneously hypertensive Wistar-Okamoto rat assessed as time required for persistence of hypotensive effect at 0.05 mg/kg, po; type: functional; in short: as §1
[37] = test system: Canis familiaris; test: Hypotensive activity in conscious renal hypertensive dog assessed as time required for persistence of hypotensive effect at 0.1 mg/kg, po measured for 8 hrs; type: functional, Canis lupus familiaris; in short: as §2
[38] = test system: Rattus norvegicus; test: Hypotensive activity in spontaneously hypertensive Wistar-Okamoto rat assessed as maximum change in mean blood pressure at 5 mg/kg, po relative to control; type: functional; in short: as §5
[39] = test system: Canis familiaris; test: Hypotensive activity in conscious renal hypertensive dog assessed as maximum change in mean blood pressure at 5 mg/kg, po measured for 8 hrs relative to control; type: functional, Canis lupus familiaris; in short: as §4
[40] = test system: Canis familiaris; test: Hypotensive activity in conscious renal hypertensive dog assessed as time required for persistence of hypotensive effect at 2.5 mg/kg, po measured for 8 hrs; type: functional, Canis lupus familiaris; in short: as §2
[41] = test system: Canis familiaris; test: Hypotensive activity in conscious renal hypertensive dog assessed as maximum change in mean blood pressure at 10 mg/kg, po measured for 8 hrs relative to control; type: functional, Canis lupus familiaris; in short: as §4
[42] = test system: Rattus norvegicus; test: Hypotensive activity in spontaneously hypertensive Wistar-Okamoto rat assessed as time required for persistence of hypotensive effect at 10 mg/kg, po; type: functional; in short: as §1
[43] = test system: Canis familiaris; test: Hypotensive activity in conscious renal hypertensive dog assessed as time required for persistence of hypotensive effect at 5 mg/kg, po measured for 8 hrs; type: functional, Canis lupus familiaris; in short: as §2
[44] = test system: Canis familiaris; test: Hypotensive activity in conscious renal hypertensive dog assessed as time required for persistence of hypotensive effect at 10 mg/kg, po measured for 8 hrs; type: functional, Canis lupus familiaris; in short: as §2
[45] = test system: Canis familiaris; test: Hypotensive activity in conscious renal hypertensive dog assessed as maximum change in mean blood pressure at 2.5 mg/kg, po measured for 8 hrs relative to control; type: functional, Canis lupus familiaris; in short: as §4
[46] = test system: Rattus norvegicus; test: Hypotensive activity in spontaneously hypertensive Wistar-Okamoto rat assessed as maximum change in mean blood pressure at 10 mg/kg, po relative to control; type: functional; in short: as §5
[47] = test system: Rattus norvegicus; test: Hypotensive activity in spontaneously hypertensive Wistar-Okamoto rat assessed as time required for persistence of hypotensive effect at 5 mg/kg, po; type: functional; in short: as §1

## CC(N/C(=N\C#N)Nc1ccncc1)C(C)(C)C (stereo unspecified) [PINACIDIL ANHYDROUS]
[1]
  Activity: Non-toxic
[2]
  Time: >12 h
[3]
  minimal effective dose: 0.5 mg/kg
[4]
  Time: 6 h
[5]
  Activity: Non-toxic
[6]
  Activity: -43 mmHg
[7]
  Activity: Active
[8]
  Activity: -79 mmHg
[9]
  Time: 4 h
[10]
  Activity: Non-toxic
[11]
  Activity: -68 mmHg
[12]
  Time: >8 h
[13]
  Activity: -34 mmHg
[14]
  Time: 8 h
[15]
  Activity: -26 mmHg
[16]
  Activity: -67 mmHg
[17]
  Time: >12 h

## CC(=O)N(/C(=N\C#N)Nc1cccnc1)C(C)(C)C.O
[1]
  Activity: Non-toxic
[18]
  LD50 at 168 h: > 1000 mg/kg
[19]
  Activity: -75 mmHg
[20]
  fold change (FC): 2
[3]
  minimal effective dose: 0.1 mg/kg
[4]
  Time: 2 h
[21]
  Time: 8 h
[6]
  Activity: -22 mmHg
[22]
  Time: 4 h
[7]
  Activity: Active
[23]
  Time: 4 h
[24]
  LD50 at 168 h: 615 mg/kg
[25]
  Activity: -64 mmHg
[13]
  Activity: -86 mmHg
[14]
  Time: >8 h
[26]
  Activity: -30 mmHg

## CC(C)(C)/N=C(/NC#N)Nc1cccnc1
[1]
  Activity: Non-toxic
[18]
  LD50 at 168 h: > 1000 mg/kg
[3]
  minimal effective dose: 0.1 mg/kg
[27]
  Activity: Non-toxic
[28]
  fold change (FC): 100
[7]
  Activity: Active
[29]
  Activity: -26 mmHg
[30]
  Activity: -37 mmHg
[31]
  Time: 2 h
[9]
  Time: 6 h
[32]
  Activity: -45 mmHg
[33]
  Activity: Non-toxic
[23]
  Time: >8 h
[24]
  LD50 at 168 h: 278 mg/kg
[34]
  Activity: -25 mmHg
[35]
  Time: 4 h
[15]
  Activity: -62 mmHg
[36]
  Time: 6 h
[26]
  Activity: -72 mmHg
[37]
  Time: 4 h

## CCC(C)(C)/N=C(/S)Nc1cccnc1
[38]
  Activity: -47 mmHg
[39]
  Activity: -28 mmHg
[40]
  Time: 2 h
[41]
  Activity: -43 mmHg
[42]
  Time: >4 h
[8]
  Activity: -35 mmHg
[43]
  Time: 2 h
[44]
  Time: 4 h
[24]
  LD50 at 168 h: 460 mg/kg
[45]
  Activity: -14 mmHg
[46]
  Activity: -69 mmHg
[47]
  Time: 2 h
[17]
  Time: 2 h
